In publication PMC9392492 (International Journal of Nanomedicine, 2022):

Legend:
Format in all cases: in vivo
[1] = tested on: acetic acid-induced writhing in mice; experiment: Acetic acid writhing test; details: i.g.; RJ-III 0.10 mg/kg, aspirin 200 mg/kg
Summary of the method: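 Fasted ICR mice (18–22 g, both sexes), n = 10 per group, received free or SLN-formulated test compound (0.10 mg/kg), aspirin (200 mg/kg) or 0.9% saline, all i.g. Then 0.8% acetic acid (10 mL/kg, i.p.) was injected at 15 or 45 min post-dose, in two separate experiments. Abdominal contortions and hind-paw extensions were counted for 30 min.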

[2] = tested on: formalin-induced nociception in mice; experiment: Formalin test; details: formalin 15 min after i.g. administration; RJ-III 0.10 mg/kg, aspirin 200 mg/kg
Summary of the method: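 Fasted ICR mice, n = 10 per group, were dosed i.g. with free or SLN-formulated test compound (0.10 mg/kg), aspirin (200 mg/kg) or saline. Then 25 μL of 2.5% formalin was injected s.c. into the left hind paw at 15 or 45 min post-dose, in separate experiments. Licking/biting time (s) was scored at 0–5 min (phase I) and 15–30 min (phase II).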

[3] = tested on: hot-plate nociception in mice; experiment: Hot plate test; details: RJ-III 0.2 mg/kg, aspirin 300 mg/kg
Summary of the method: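 Baseline latency (paw lick or jump) on a 53 ± 0.5°C plate was taken three times, 15 min apart. Mice under 5 s or over 30 s were excluded. Fasted ICR mice (n = 10) then received free or SLN-formulated test compound (0.20 mg/kg), aspirin or saline, all i.g. Latency was re-measured at 15 and 45 min, with a 30 s cutoff.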

## CC(=O)Oc1ccccc1C(=O)O [aspirin]
[1]
  change in number of writhes between 15 and 45 min: statistically increases
[2]
  phase I response (licking time) vs normal saline: no effects
  phase II response (licking time) vs normal saline: suppressed behavioral responses
[3]; 15 min after i.g. administration
  latency time compared to pretreatment: increased the latency time
[3]; 45 min after i.g. administration
  antinociception relative to pretreatment: no significant analgesic effect
